Experimental findings from ChEMBL document CHEMBL3526048, “In vitro metabolism of rivoglitazone, a novel peroxisome proliferator-activated receptor γ agonist, in rat, monkey, and human liver microsomes and freshly isolated hepatocytes” (Drug Metab Dispos, 2011) are described below.

SMILES strings stand for the structures.

Data set [1] in a line: Drug metabolism in monkey hepatocytes assessed as formation of (2S,3S,4S,5R,6R)-3,4,5-trihydroxy-6-(5-(4-((6-methoxy-1-methyl-1H-benzo[d]imidazol-2-yl)methoxy)benzyl)-2,4-dioxothiazolidin-3-yl)tetrahydro-2H-pyran-2-carboxylic acid at 30 uM after 3 hrs by radio-HPLC/LC-MS/MS analysis. The note with it: cynomolgus monkey.
Data set [2] addresses T1, UDP-glucuronosyltransferase 2B7 (Homo sapiens, UniProt P16662).
T1 sequence (P16662 whole entry): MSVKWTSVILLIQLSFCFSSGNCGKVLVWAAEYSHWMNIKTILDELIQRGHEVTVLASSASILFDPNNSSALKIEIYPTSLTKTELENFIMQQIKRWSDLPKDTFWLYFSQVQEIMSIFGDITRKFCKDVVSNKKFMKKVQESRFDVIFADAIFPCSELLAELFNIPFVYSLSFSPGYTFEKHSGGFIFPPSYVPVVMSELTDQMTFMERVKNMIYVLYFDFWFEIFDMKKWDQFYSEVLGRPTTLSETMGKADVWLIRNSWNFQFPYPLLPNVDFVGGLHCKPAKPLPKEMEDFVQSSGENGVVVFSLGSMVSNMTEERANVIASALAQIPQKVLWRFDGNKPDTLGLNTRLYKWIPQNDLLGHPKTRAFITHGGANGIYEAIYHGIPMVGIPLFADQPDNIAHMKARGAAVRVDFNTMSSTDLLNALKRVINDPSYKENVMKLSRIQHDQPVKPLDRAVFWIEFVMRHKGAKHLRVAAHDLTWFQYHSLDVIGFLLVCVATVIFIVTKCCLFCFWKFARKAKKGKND
Briefly: Activity of human UGT2B7 expressed in microsomes isolated from baculovirus infected insect cell assessed as enzyme-mediated 3-(4-((6-methoxy-1-methyl-1H-benzo[d]imidazol-2-yl)methoxy)phenyl)-2-(methylthio)propanoic acid formation at 20 uM after 4 hrs by radio-HPLC/LC-MS/MS analysis in presence of NADPH-generating system/SAM and UDPGA/SAM in presence of UDPGA and UDPGA/SAM. Format: ADME.

Data set [3] deals with T2, Cytochrome P450 2D6 (Homo sapiens, UniProt P10635). The experiment in a line: Activity of human CYP2D6 expressed in microsomes isolated from baculovirus infected insect cell assessed as enzyme-mediated 3-(4-((6-methoxy-1-methyl-1H-benzo[d]imidazol-2-yl)methoxy)phenyl)-2-(methylsulfinyl)propanamide formation at 20 uM after 2 hrs by radio-HPLC/LC-MS/MS analysis in presence of NADPH-generating system/SAM. The format is ADME.
T2 sequence (P10635 whole entry): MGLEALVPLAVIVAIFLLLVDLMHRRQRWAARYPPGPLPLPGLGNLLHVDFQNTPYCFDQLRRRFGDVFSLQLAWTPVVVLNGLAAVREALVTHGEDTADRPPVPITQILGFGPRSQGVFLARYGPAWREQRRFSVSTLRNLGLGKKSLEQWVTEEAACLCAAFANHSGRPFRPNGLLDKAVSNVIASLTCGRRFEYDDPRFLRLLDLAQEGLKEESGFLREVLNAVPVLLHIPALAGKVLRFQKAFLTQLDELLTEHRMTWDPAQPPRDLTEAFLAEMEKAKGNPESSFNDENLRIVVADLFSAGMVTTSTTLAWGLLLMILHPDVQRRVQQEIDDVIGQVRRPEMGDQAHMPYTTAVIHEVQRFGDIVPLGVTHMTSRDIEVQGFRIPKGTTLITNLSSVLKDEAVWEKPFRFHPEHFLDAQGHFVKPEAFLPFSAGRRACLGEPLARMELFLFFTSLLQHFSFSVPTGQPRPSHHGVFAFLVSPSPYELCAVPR

For a further data set, the system named is Plasma. Briefly: Drug metabolism in po dosed monkey plasma assessed as formation of 5-(4-((6-methoxy-1H-benzo[d]imidazol-2-yl)methoxy)benzyl)thiazolidine-2,4-dione. Format: ADME, organism-based, Macaca mulatta. The note with it: rhesus monkey, in vivo.
The target of data set [4] is T3, UDP-glucuronosyltransferase 1A3 (Homo sapiens, UniProt P35503).
T3 sequence (P35503 whole entry): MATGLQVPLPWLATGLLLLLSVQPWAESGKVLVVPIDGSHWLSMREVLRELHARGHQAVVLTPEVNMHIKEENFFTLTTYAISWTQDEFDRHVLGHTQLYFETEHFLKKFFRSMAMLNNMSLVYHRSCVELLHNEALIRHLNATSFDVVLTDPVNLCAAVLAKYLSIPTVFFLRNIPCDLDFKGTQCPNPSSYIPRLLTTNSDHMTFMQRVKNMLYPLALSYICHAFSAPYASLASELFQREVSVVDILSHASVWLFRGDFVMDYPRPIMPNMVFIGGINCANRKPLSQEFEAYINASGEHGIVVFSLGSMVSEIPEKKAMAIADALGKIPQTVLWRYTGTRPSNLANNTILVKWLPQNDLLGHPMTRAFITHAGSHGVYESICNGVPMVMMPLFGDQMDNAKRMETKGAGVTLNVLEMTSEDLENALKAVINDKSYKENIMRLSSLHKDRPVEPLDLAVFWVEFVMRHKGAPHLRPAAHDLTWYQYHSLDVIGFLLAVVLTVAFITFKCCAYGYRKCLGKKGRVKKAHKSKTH
The experiment in a line: Activity of human UGT1A3 expressed in microsomes isolated from baculovirus infected insect cell assessed as enzyme-mediated 3-(4-((6-methoxy-1-methyl-1H-benzo[d]imidazol-2-yl)methoxy)phenyl)-2-(methylsulfonyl)propanamide formation at 20 uM after 4 hrs by radio-HPLC/LC-MS/MS analysis in presence of NADPH-generating system/SAM. The format is ADME.

The nature of data set [5]: Drug metabolism in monkey hepatocytes assessed as formation of 2-hydroxy-3-(4-((6-methoxy-1-methyl-1H-benzo[d]imidazol-2-yl)methoxy)phenyl)propanamide at 30 uM after 3 hrs by radio-HPLC/LC-MS/MS analysis in presence of NADPH-generating system and NADPH-generating system/SAM. The note with it: cynomolgus monkey.
In a further data set the target is Cytochrome P450 3A5 (Homo sapiens, UniProt P20815). The experiment in a line: Activity of human CYP3A5 expressed in microsomes isolated from baculovirus infected insect cell assessed as enzyme-mediated 5-(4-((6-hydroxy-1-methyl-1H-benzo[d]imidazol-2-yl)methoxy)benzyl)thiazolidine-2,4-dione formation at 20 uM after 2 hrs by radio-HPLC/LC-MS/MS analysis in presence of NADPH-generating system and NADPH-generating system/SAM. Format: ADME. In short, it runs like this:
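cDNA-expressed human CYP3A5 in baculovirus-insect-cell microsomes (1 mg/ml protein) was incubated with [¹⁴C]rivoglitazone (20 μM) in 50 mM potassium phosphate (pH 7.4) or 100 mM Tris-HCl (pH 7.5). NADPH-generating system: 2 mM NADP⁺, 20 mM glucose 6-phosphate, 2 units/ml G6PDH, 10 mM MgCl₂. Incubation ran 2 h at 37°C with shaking; insect-cell control supersomes served as control. Acetonitrile stop, supernatant concentrated, then radio-HPLC, LC-MS and LC-MS/MS.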

Data set [6] concerns the target T2, Cytochrome P450 2D6. Briefly: Activity of human CYP2D6 expressed in microsomes isolated from baculovirus infected insect cell assessed as enzyme-mediated 3-(4-((6-methoxy-1-methyl-1H-benzo[d]imidazol-2-yl)methoxy)phenyl)-2-(methylthio)propanoic acid formation at 20 uM after 2 hrs by radio-HPLC/LC-MS/MS analysis in presence of NADPH-generating system/SAM and UDPGA/SAM. Format: ADME.

Cytochrome P450 3A5, sequence (P20815 whole entry): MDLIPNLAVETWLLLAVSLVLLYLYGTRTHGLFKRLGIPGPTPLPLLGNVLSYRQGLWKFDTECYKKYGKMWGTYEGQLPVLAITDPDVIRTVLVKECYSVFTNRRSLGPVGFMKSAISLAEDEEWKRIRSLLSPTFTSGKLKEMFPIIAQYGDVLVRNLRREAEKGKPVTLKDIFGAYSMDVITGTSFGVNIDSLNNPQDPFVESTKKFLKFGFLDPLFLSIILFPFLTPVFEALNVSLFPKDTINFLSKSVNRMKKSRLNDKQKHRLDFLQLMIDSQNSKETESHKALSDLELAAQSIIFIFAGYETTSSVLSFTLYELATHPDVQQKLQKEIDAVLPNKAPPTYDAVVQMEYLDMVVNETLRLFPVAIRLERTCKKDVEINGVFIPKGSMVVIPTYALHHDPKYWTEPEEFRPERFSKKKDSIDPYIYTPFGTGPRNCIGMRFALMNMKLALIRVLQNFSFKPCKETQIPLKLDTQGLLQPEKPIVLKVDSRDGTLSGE

As for `COc1ccc2nc(COc3ccc(C[14CH]4SC(=O)NC4=O)cc3)n(C)c2c1.Cl` (racemic), the Drug metabolism result in data set [1] is “metabolite_detected”; in data set [2], “metabolite_not_detected”; at Cytochrome P450 2D6 [3], “metabolite_not_detected”; with Plasma it was “metabolite_detected”; in data set [4] it was “metabolite_not_detected”; in data set [5], “metabolite_not_detected”. In addition, the Drug metabolism entry is recorded as “metabolite_detected” at Cytochrome P450 3A5 and “metabolite_not_detected” at Cytochrome P450 2D6 [6].
